The entries come from a sample that favours hits as a whole.
PTEN del growth – suppresses growth of cells with PTEN deletion; HCT116 PTEN-null viability, CellTiter-Glo, 60 h; hits give low values; viability, % at 10 µM; 140,000 tested, 1.2% active; AID 827;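 active means viability at or below a set limit, 4 SD under the median of all tested compounds, cut at about 3.7% in these data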;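 further: PTEN knockout HCT116 line with beta catenin targeted HCT116 as companion control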
Fibroblast inh – blocks proliferation of human lung fibroblasts | LL 47 human lung fibroblast viability, ATP luminescence; hits give low values | viability, % at 10 µM | 85,000 tested, 1.1% active | AID 719;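 active means viability at or below 50% in the single dose screen; inactive means viability above 50%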;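 further: compound exposure lasted 72 h before the ATP readout; 100% = median luminescence of untreated cell-only wells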
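test system = LL 47 human lung fibroblasts | amount = 1,150 fibroblasts seeded per well | medium = 15% FBS in IMEM | times = overnight cell rest, 72 h compound treatment at 37 °C | measured by = CellTiter-Glo luminescence measuring cellular ATP | read-out = viability percentage against median untreated-cell control | benchmarks = cell-only wells, no compound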
HCT116 bCat-KO – beta-catenin-lacking colon tumor cell growth suppression; viability, % at 10 µM; HCT116 beta-catenin knockout viability, CellTiter-Glo, 60 h; hits give low values; AID 818; 140,000 tested, 1.5% active;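 active means viability at or under a set limit, the compound median less 4 SD, cut at about 6% in these data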;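 further: 0% = Hyamine 1622 control at 20 µM and 100% = untreated cell control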
H69AR inhibit – blocks growth of human H69AR lung tumor cells | 85,000 tested, 6% active | viability, % at 10 µM | AID 598 | H69AR lung tumor viability, ATP luminescence, 72 h; hits give low values;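 active means viability at or below 40%; inactive means viability above 40%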;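 further: multidrug resistant small cell line overexpressing MRP-1 efflux transporter; 100% = mean luminescence of untreated control wells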
HUVEC prolif 384 – blocks proliferation of human endothelial cells | viability, % at 10 µM (by protocol) | 86,000 tested, 1.1% active | HUVEC proliferation, CellTiter-Glo luminescence, 72 h; hits give low values;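 active means viability at or below 30%; inactive means viability above 30%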;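 further: 100% = median luminescence of DMSO-only cell control wells on each plate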
Numbers without * were called inactive; · = no result shown.

SMILES | PTEN del growth | Fibroblast inh | HCT116 bCat-KO | H69AR inhibit | HUVEC prolif 384
COc1ccc(-n2nc(C(=O)Nc3nc4ccc(OC)cc4s3)c3ccccc3c2=O)cc1 | 20.1 | · | 25.6 | · | ·
CCCn1c(=O)c(C(=O)Nc2nnc(CC)s2)c(O)c2ccccc21 | · | 98.6 | · | 23.3* | 109.8
COc1ccc(S(=O)(=O)Nc2cc(Cl)ccc2OC)cc1 | 18.3 | 51.6 | 18.5 | 19.3* | 38.8
N/C(=N\OC(=O)/C=C/c1ccccc1)c1ccccc1 | 98.8 | 105.0 | 92.8 | 38.7* | 83.2
C=CCn1cc([N+](=O)[O-])nc1C | 99.2 | · | 97.0 | · | ·
O=c1oc2ccccc2cc1C1=Nn2c(nnc2-c2cccnc2)SC1 | 92.5 | 103.4 | 104.0 | 80.5 | 87.1
Cc1cc(Nc2nc3ccccc3nc2Cl)n(-c2ccc([N+](=O)[O-])cc2)n1 | 37.8 | 67.6 | 20.1 | 21.4* | 67.0
Cc1[nH]c(=O)[nH]c(=O)c1/C=C/C(=O)OCC(C)C | 92.9 | · | 85.3 | · | ·
O=C(CC(c1ccccc1)c1ccco1)N1CCOCC1 (centres undefined) | 98.2 | 104.1 | 101.3 | 102.5 | 105.5
Cc1csc(Nc2ccccc2C(F)(F)F)n1 | 87.5 | 93.9 | 80.7 | 105.9 | 91.8
CCOc1ccc(-c2nn3c(-c4ccccc4)nnc3s2)cc1 | 100.3 | 102.3 | 110.8 | 77.3 | 19.4*
Cc1cc(C)c(S(=O)(=O)Nc2c(C)[nH]c(=O)[nH]c2=O)c(C)c1 | 92.7 | · | 91.6 | · | ·
COc1ccc(/C=C2/CCc3ccccc3C2=O)cc1OC | 39.1 | · | 37.9 | · | ·
COC(=O)[C@@H]1C[C@]2(OC(=O)c3ccccc3)C=CC(=O)C[C@@H]2N1C(=O)OCc1ccccc1 | 2.5* | · | 3.0* | · | ·
Cc1ccc(NC(=O)Cn2c(O)c(N=NS(=O)(=O)c3ccc(C)cc3)c3ccccc32)cc1 | 90.2 | · | 84.6 | · | ·
O=C(c1cc2ccccc2oc1=O)N1CCN(c2ccccn2)CC1 | 100.2 | 94.7 | 95.1 | 94.9 | 91.4
N#CC(C#N)=c1ccc2c(c1)N1C3=C(CCCC3)CC3CCCCC31N=2 (centres undefined) | 40.7 | 62.2 | 29.9 | 17.7* | 68.4
CCOC(=O)/C=C/C(=O)OCC(=O)Nc1ccc(Cl)cn1 | 82.7 | 70.1 | 82.5 | 81.3 | 82.7
COc1ccc2[nH]c(=O)c(CN(CCc3ccccc3)Cc3nnnn3CC3CCCO3)cc2c1 (centres undefined) | 79.9 | 93.5 | 95.0 | 27.4* | 83.2
COc1ccc2nc(NCc3ccccc3)[nH]c2c1 | 31.0 | 67.2 | 21.4 | 19.7* | 54.0
O=C(CN1CCC(c2nc3ccccc3s2)CC1)NCc1ccccc1 | 40.1 | 91.8 | 33.5 | 80.4 | 94.9
COC(=O)c1cc(NC(=O)c2c(Cl)nc3sccn23)cc(C(=O)OC)c1 | 62.9 | 6.7* | 57.0 | 36.0* | 68.0
CCOc1cc(/C=C2/C(=N)N3OC(C)=CC3=NC2=O)ccc1OCCOc1ccccc1 | 99.5 | 91.3 | 88.6 | 68.4 | 65.2
CC(=O)c1nc(N2C(=O)CC(Cc3ccc(C)cc3)C2=O)sc1C (centres undefined) | 88.0 | · | 95.2 | · | ·
COC(=O)c1ccc(NC(=O)CN(C2CCCCC2)S(C)(=O)=O)cc1 | 63.4 | 88.4 | 76.7 | 37.9* | 89.8
SMILES | PTEN del growth | Fibroblast inh | HCT116 bCat-KO | H69AR inhibit | HUVEC prolif 384
O=C(Nc1nnc(Cc2ccc(Cl)cc2)s1)c1ccco1 | 89.8 | 110.3 | 90.6 | 109.3 | 79.5
O=C(/C=C/c1cccc([N+](=O)[O-])c1)Nc1ccc(NC(=O)c2cccs2)cc1 | 51.4 | · | 56.0 | · | ·
Cc1nc2ccc(S(=O)(=O)NC(C(=O)Nc3nccs3)C(C)C)cc2s1 (centres undefined) | 90.5 | 98.2 | 92.5 | 95.3 | 97.7
Cc1ccc2cc(CN(CCN3CCCC3)C(=O)Nc3ccc(F)cc3)c(=O)[nH]c2c1C | 20.5 | 85.3 | 20.9 | 37.7* | 65.9
CC(=O)Nc1ccc(NC(=O)c2cc(C)nn2-c2ccccc2)cc1 | 93.7 | 105.3 | 94.8 | 88.7 | 111.4
COc1ccc(S(=O)(=O)Cc2ccc(C(=O)N3CCN(c4cccc(C)c4C)CC3)o2)cc1 | 14.1 | 71.1 | 12.1 | 22.7* | 53.5
O=C1CN(C(=O)c2cc(Br)c(Br)s2)c2ccccc2N1 | 30.6 | 79.1 | 32.5 | 15.9* | 41.8
CCCCOc1ccc(Br)cc1CSC(=N)N | 11.9 | · | 11.0 | · | ·
COC(=O)C(NC(=O)C(CC(C)C)NC(=O)C1CCC(C)CC1)C(C)C (centres undefined) | 84.8 | 106.8 | 87.7 | 103.1 | 92.3
